Measured values as given in ChEMBL document CHEMBL4219038, “1-Thiazol-2-yl-N-3-methyl-1H-pyrozole-5-carboxylic acid derivatives as antitumor agents” (Bioorg Med Chem Lett, 2017).
Activity calls are given as the source filed them. No cut-off for these calls is given here.

Columns and labels:
[1] = Plasma concentration (7 hrs) in J:Nu mouse at 30 mg/kg, po qd for 7 days measured on day 5; assay type: ADME, organism-based
How it was run: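 J:Nu female mice, N = 4 per group, dosed orally once daily at 10, 30 or 60 mg/kg in 5% NMP, 10% PEG-400, 15% Solutol, 70% D5W. Blood was sampled every other day, alternating Cmax and predose draws. Plasma concentration was taken 7 h after dosing.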

[2] = MRT in mouse at 100 mg/kg, po; assay type: ADME, organism-based; conditions: in vivo
[3] = Kinetic solubility of the compound in PBS buffer at pH 7.4 in presence of 10% FBS; assay type: physicochemical; conditions: PBS buffer with 10% FBS, read-out: Kinetic_solubility
[4] = Dose normalized AUC (0 to infinity) in J:Nu mouse plasma at 10 mg/kg, po qd for 7 days; assay type: ADME, organism-based; conditions: in vivo, 168 h
How it was run: (§1)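 J:Nu female mice, N = 4 per group, dosed orally once daily at 10, 30 or 60 mpk in 5% NMP, 10% PEG-400, 15% Solutol, 70% D5W. The 30 and 60 mpk groups were raised to 90 and 120 mpk from day 8 to 13.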

Mus musculus [5] = experiment: Toxicity in J:Nu mouse assessed as organ damage at 30 mg/kg, po qd for 7 days followed by 90 mg/kg, po qd for 5 days from day 8 to 13 measured 48 hrs after post last dose by pathology analysis; assay type: organism-based; conditions: in vivo
How it was run: (§2)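 In J:Nu female mice (N = 4 per group), dosing was oral once daily at 30 or 60 mg/kg in 5% NMP/10% PEG-400/15% Solutol/70% D5W for 7 days. Doses were then raised to 90 or 120 mg/kg respectively on days 8–13. Clinical signs and body weights were recorded daily. Gross pathology, with spleen and liver weights, was done 48 h after the last dose.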

MCF7 = experiment: Antiproliferative activity against human MCF7 cells; assay type: functional, cell-based
[6] = AUC (0 to infinity) in iv dosed mouse; assay type: ADME, organism-based; design: time infinity, route intravenous; conditions: in vivo
BJAB [7] = experiment: Antiproliferative activity against human BJAB cells after 4 days; assay type: functional, cell-based; conditions: Homo sapiens, BJAB, 96 h; read-out: EC50
Mus musculus [8] = experiment: Ratio of Cmax in mouse at 2.5 mg/kg, po to Cmax in mouse at 50 mg/kg, po; assay type: ADME, organism-based; conditions: in vivo
[9] = Dose normalized Cmax in J:Nu mouse plasma at 10 mg/kg, po qd for 7 days; assay type: ADME, organism-based; conditions: in vivo, 168 h; how it was run: as §1
[10] = Cmax in J:Nu mouse plasma at 10 mg/kg, po qd for 7 days; assay type: ADME, organism-based; design: dose 10 mg/kg, route oral; how it was run: as §1
[11] = Clearance in iv dosed mouse; assay type: ADME, organism-based; conditions: in vivo
[12] = Tmax in po dosed mouse; assay type: ADME, organism-based; conditions: in vivo
BJAB [13] = experiment: Induction of apoptosis in human BJAB cells by high content cell imaging studies; assay type: functional, cell-based
[14] = AUC (0 to infinity) in mouse at 50 mg/kg; assay type: ADME, organism-based; design: dose 50 mg/kg, time infinity; conditions: in vivo
[15] = AUC (0 to infinity) in J:Nu mouse plasma at 10 mg/kg, po qd for 7 days; assay type: ADME, organism-based; design: dose 10 mg/kg, route oral, time infinity; how it was run: as §1
[16] = Volume of distribution at steady state in iv dosed mouse; assay type: ADME, organism-based; conditions: in vivo, read-out: Vdss
Daudi = experiment: Antiproliferative activity against human Daudi cells; assay type: functional, cell-based
B cell = experiment: Antiproliferative activity against human primary B cells; assay type: cell-based
Mus musculus [17] = experiment: Toxicity in J:Nu mouse assessed as changes in organ weight at 30 mg/kg, po qd for 7 days followed by 90 mg/kg, po qd for 5 days from day 8 to 13 measured 48 hrs after post last dose by pathology analysis; assay type: organism-based; conditions: in vivo; how it was run: as §2
Mus musculus [18] = experiment: Toxicity in J:Nu mouse assessed as induction of changes in critical clinical parameters at 60 mg/kg, po qd for 7 days followed by 120 mg/kg, po qd for 5 days from day 8 to 13; assay type: organism-based; conditions: in vivo; how it was run: as §2
[19] = Dose normalized AUC (0 to infinity) in J:Nu mouse plasma at 60 mg/kg, po qd for 7 days followed by 120 mg/kg, po qd for 5 days from day 8 to 13; assay type: ADME, organism-based; conditions: in vivo; how it was run: as §1
[20] = Protein binding in human plasma; assay type: ADME, cell-free; conditions: read-out: PPB (converted)
Jurkat = experiment: Antiproliferative activity against human Jurkat cells; assay type: functional, cell-based
Mus musculus [21] = experiment: Toxicity in J:Nu mouse assessed as induction of changes in critical clinical parameters at 30 mg/kg, po qd for 7 days followed by 90 mg/kg, po qd for 5 days from day 8 to 13; assay type: organism-based; conditions: in vivo; how it was run: as §2
[22] = Cmax in mouse at 50 mg/kg; assay type: ADME, organism-based; design: dose 50 mg/kg; conditions: in vivo
Mus musculus [23] = experiment: Ratio of AUC (0 to infinity) in mouse at 2.5 mg/kg, po to Cmax in mouse at 100 mg/kg, po; assay type: ADME, organism-based; conditions: in vivo
Mus musculus [24] = experiment: Ratio of Cmax in mouse at 2.5 mg/kg, po to Cmax in mouse at 100 mg/kg, po; assay type: ADME, organism-based; conditions: in vivo
[25] = Protein binding in mouse plasma; assay type: ADME, cell-free; conditions: read-out: PPB (converted)
[26] = Initial plasma concentration in iv dosed mouse; assay type: ADME, organism-based
[27] = MRT in mouse at 2.5 mg/kg, po; assay type: ADME, organism-based; conditions: in vivo

Which concentration at 7 h [1] does the source give for `Cc1nn(-c2nc(-c3ccc(Cl)c(Cl)c3)c(SC(C)C)s2)c(C(=O)O)c1-c1cc(Cl)cc(Cl)c1` here?
The concentration at 7 h was 57300 ng/mL.

And the MRT [2]?
Its MRT is 14.3 h.

And the solubility kinetic [3]?
The solubility kinetic was greater than 200 µM.

And the AUC/dose [4]?
The AUC/dose was 33000 ng·kg·h/mL/mg.

And the Activity (Mus musculus [5])?
The Activity was “Non-Toxic”.

And the IC50 (MCF7)?
Its IC50 is 260 nM.

What about the AUC(0-inf) [6] of the same compound?
Its AUC(0-inf) is 10.7 µg·h/mL.

What about the EC50 (BJAB [7]) of the same compound?
Its EC50 is 554 nM.

What about the Ratio (Mus musculus [8]) of the same compound?
The Ratio was 8.8.

What about the Cmax/dose [9] of the same compound?
Its Cmax/dose is 2897.9 ng/mL.

And the Cmax [10]?
Its Cmax is 29000 ng/mL.

What about the clearance [11] of the same compound?
The clearance was 0.8 mL/min/kg.

What about the Tmax [12] of the same compound?
The Tmax was 5 h.

And the Activity (BJAB [13])?
Its Activity is “Active”.

What about the AUC(0-inf) [14] of the same compound?
The AUC(0-inf) was 2250 µg·h/mL.

And the AUC(0-inf) [15]?
The AUC(0-inf) was 330 µg·h/mL.

And the Vd [16]?
Its Vd is 0.444 L/kg.

What about the IC50 (Daudi) of the same compound?
The IC50 was 380 nM.

And the IC50 (B cell)?
Its IC50 is greater than 40000 nM.

And the Activity (Mus musculus [17])?
Its Activity is “Non-Toxic”.

And the Activity (Mus musculus [18])?
Its Activity is “Non-Toxic”.

What about the AUC/dose [19] of the same compound?
Its AUC/dose is 12800 ng·kg·h/mL/mg.

And the fraction unbound [20]?
The fraction unbound was 0.027.

What about the IC50 (Jurkat) of the same compound?
Its IC50 is 500 nM.

What about the Activity (Mus musculus [21]) of the same compound?
The Activity was “Non-Toxic”.

And the Cmax [22]?
The Cmax was 138000 ng/mL.

What about the Ratio (Mus musculus [23]) of the same compound?
The Ratio was 1.4.

And the Ratio (Mus musculus [24])?
The Ratio was 0.9.

What about the fraction unbound [25] of the same compound?
Its fraction unbound is 0.008.

What about the C0 [26] of the same compound?
Its C0 is 3190 ng/mL.

And the MRT [27]?
Its MRT is 15.1 h.
